From ChEMBL document CHEMBL3286149, “Synthesis of rigidified eIF4E/eIF4G inhibitor-1 (4EGI-1) mimetic and their in vitro characterization as inhibitors of protein-protein interaction” (J Med Chem, 2014)

Experiments:
[1] = Retention time of the compound by RP-HPLC analysis; format: physicochemical
How it was run: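 C18 Xbridge column (4.6 mm × 100 mm), 1 mL/min, detection at 254 nm. Mobile phase A 0.1% v/v FA in water, B 0.1% v/v TFA in acetonitrile. Linear gradient usually 0–100% B over 26 min; some runs 50–100% B over 20 min or 30–100% B over 26 min.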

[2] = Antiproliferative activity against human CRL2813 cells assessed as inhibition of cell proliferation after 5 days by sulforhodamine B assay; format: functional, cell-based; conditions: CRL2813, 120 h
How it was run: (§1)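 Adherent cells (CRL-2351 breast, CRL-2813 melanoma) in 96-well plates kept 5 days with compound at 0.54–20 μM. Fixed in cold 10% TCA at 4 °C overnight, stained 1 h at RT with 0.057% SRB in 1% acetic acid, unbound dye removed with 1% acetic acid, bound dye dissolved in 10 mM Tris pH 10, absorbance read at 510 nm. IC50 reported.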

[3] = Antiproliferative activity against human CRL2351 cells assessed as inhibition of cell proliferation after 5 days by sulforhodamine B assay; format: functional, cell-based; conditions: 120 h; how it was run: as §1
[4] = target: Eukaryotic translation initiation factor 4E (Homo sapiens, UniProt P06730); assay: Displacement of N-alpha-fluorescein tagged eIF4G-derived peptide from GST-DN26-eIF4E (unknown origin) by fluorescence polarization assay
Chain of Eukaryotic translation initiation factor 4E (P06730 whole entry): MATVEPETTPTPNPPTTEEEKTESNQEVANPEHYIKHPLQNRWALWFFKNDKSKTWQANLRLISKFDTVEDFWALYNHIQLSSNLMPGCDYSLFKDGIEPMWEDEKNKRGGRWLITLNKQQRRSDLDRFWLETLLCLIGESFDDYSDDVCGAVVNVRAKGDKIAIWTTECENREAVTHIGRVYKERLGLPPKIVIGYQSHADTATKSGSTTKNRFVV

SMILES | Retention_time [1] | IC50 [2] | IC50 [3] | IC50 [4]
O=C(O)/C(Cc1ccccc1[N+](=O)[O-])=N/Nc1nc2c(s1)CS(=O)(=O)c1cc(Cl)c(Cl)cc1-2 | 11.48 min | – | – | –
O=C(O)/C(Cc1ccccc1[N+](=O)[O-])=N\Nc1nc2c(s1)COc1c-2ccc(Cl)c1Cl | 13.6 min | 12.3 µM | > 20 µM | –
O=C(O)/C(Cc1ccccc1[N+](=O)[O-])=N/Nc1nc2c(s1)CSc1cc(Cl)c(Cl)cc1-2 | 10.33 min | 5.1 µM | 17.6 µM | –
O=C(O)/C(Cc1ccccc1[N+](=O)[O-])=N/Nc1nc2c(s1)CS(=O)(=O)c1c-2ccc(Cl)c1Cl | 12.41 min | – | – | –
O=C(O)/C(Cc1ccccc1[N+](=O)[O-])=N/Nc1nc2c(s1)C[S+]([O-])c1c-2ccc(Cl)c1Cl (stereo not drawn) | 8.74 min | 11.2 µM | > 20 µM | –
COc1ccc2c(c1OC)OCc1sc(N/N=C(\Cc3ccccc3[N+](=O)[O-])C(=O)O)nc1-2 | 8.78 min | > 20 µM | – | –
O=C(O)/C(Cc1ccccc1[N+](=O)[O-])=N/Nc1nc2c(s1)CCc1c-2ccc(Cl)c1Cl | 8.69 min | 3.6 µM | 4.4 µM | –
O=C(O)/C(Cc1ccccc1[N+](=O)[O-])=N\Nc1nc2c(s1)CS(=O)(=O)c1c-2ccc(Cl)c1Cl | 13.63 min | – | – | –
O=C(O)/C(Cc1ccccc1[N+](=O)[O-])=N\Nc1nc2c(s1)CSc1cc(Cl)c(Cl)cc1-2 | 13.33 min | 10.5 µM | 17.7 µM | –
O=C(O)/C(Cc1ccccc1[N+](=O)[O-])=N\Nc1nc(-c2ccc(Cl)c(Cl)c2)cs1 | – | 15.3 µM | 11.6 µM | –
O=C(O)/C(Cc1ccccc1[N+](=O)[O-])=N/Nc1nc2c(s1)CCc1cc(Cl)c(Cl)cc1-2 | 8.37 min | 3.8 µM | 4.1 µM | 21.5 µM
COc1cc2c(cc1OC)-c1nc(N/N=C(\Cc3ccccc3[N+](=O)[O-])C(=O)O)sc1CO2 | 9.07 min | > 20 µM | – | –
COc1cc2c(cc1OC)-c1nc(N/N=C(\Cc3ccccc3[N+](=O)[O-])C(=O)O)sc1CC2 | 10 min | 12.1 µM | > 20 µM | –
COc1cc2c(cc1OC)-c1nc(N/N=C(/Cc3ccccc3[N+](=O)[O-])C(=O)O)sc1CO2 | 10.9 min | – | – | –
O=C(O)/C(Cc1ccccc1[N+](=O)[O-])=N\Nc1nc2c(s1)CS(=O)(=O)c1cc(Cl)c(Cl)cc1-2 | 12.41 min | – | – | –
COc1cc2c(cc1OC)-c1nc(N/N=C(/Cc3ccccc3[N+](=O)[O-])C(=O)O)sc1CC2 | 11.22 min | > 20 µM | > 20 µM | –
O=C(O)/C(Cc1ccccc1[N+](=O)[O-])=N/Nc1nc2c(s1)COc1cc(Cl)c(Cl)cc1-2 | 12.77 min | 3.1 µM | 5.2 µM | –
O=C(O)/C(Cc1ccccc1[N+](=O)[O-])=N\Nc1nc2c(s1)COc1cc(Cl)c(Cl)cc1-2 | 14.74 min | 8.7 µM | 15.4 µM | –
O=C(O)/C(Cc1ccccc1[N+](=O)[O-])=N\Nc1nc2c(s1)CCc1c-2ccc(Cl)c1Cl | 11.39 min | 10.6 µM | 11.2 µM | –
O=C(O)/C(Cc1ccccc1[N+](=O)[O-])=N\Nc1nc2c(s1)C[S+]([O-])c1c-2ccc(Cl)c1Cl (stereo not drawn) | 10.12 min | 11.4 µM | 19.8 µM | –
O=C(O)/C(Cc1ccccc1[N+](=O)[O-])=N\Nc1nc2c(s1)CSc1c-2ccc(Cl)c1Cl | 18.23 min | 7 µM | 16.7 µM | –
O=C(O)/C(Cc1ccccc1[N+](=O)[O-])=N/Nc1nc2c(s1)C[S+]([O-])c1cc(Cl)c(Cl)cc1-2 (stereo not drawn) | 9.82 min | 7.5 µM | > 20 µM | –
O=C(O)/C(Cc1ccccc1[N+](=O)[O-])=N\Nc1nc2c(s1)CCc1cc(Cl)c(Cl)cc1-2 | 10.79 min | 12 µM | > 20 µM | 34 µM
COc1ccc2c(c1OC)OCc1sc(N/N=C(/Cc3ccccc3[N+](=O)[O-])C(=O)O)nc1-2 | 10.38 min | – | – | –
O=C(O)/C(Cc1ccccc1[N+](=O)[O-])=N\Nc1nc2c(s1)C[S+]([O-])c1cc(Cl)c(Cl)cc1-2 (stereo not drawn) | 10.38 min | 4.1 µM | 10.3 µM | –
O=C(O)/C(Cc1ccccc1[N+](=O)[O-])=N/Nc1nc2c(s1)COc1c-2ccc(Cl)c1Cl | 11.6 min | 5.8 µM | 16.6 µM | –
O=C(O)/C(Cc1ccccc1[N+](=O)[O-])=N/Nc1nc2c(s1)CSc1c-2ccc(Cl)c1Cl | 15.66 min | 4.5 µM | 9.1 µM | –
